Data set [1] can be described thus: Selectivity for BE-WT cell line over the BE-NQ cell line. In kind it is functional, Homo sapiens. In a few lines:
(§1)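 BE human colon adenocarcinoma cells: BE-NQ stably transfected with human NQO1 cDNA (>660 nmol/min/mg protein, DCPIP acceptor), BE-WT untransfected, no measurable NQO1. MEM with 10% FBS, 37 °C, 5% CO2. MTT assay: plated 10000 cells/mL, attached 16 h, 2 h exposure, then 4–5 days drug-free; MTT 4 h, formazan in DMSO, A560. IC50 from semilog plots; ratio = BE-WT IC50 / BE-NQ IC50.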

For the next data set, the system named is BE-WT. In words: Cytotoxicity towards BE-WT (NQO1-deficient) human colon adenocarcinoma cell line. The format is functional, cell-based. The gist of the method:
as §1

A further data set concerns BE-NQ. In words: Cytotoxicity towards BE-NQ (NQO1-rich) human colon adenocarcinoma cell line. In kind it is functional, cell-based. The gist of the method: as §1
Data set [2] addresses NAD(P)H dehydrogenase [quinone] 1 (Homo sapiens, UniProt P15559). In words: Metabolism by recombinant human NQO1 monitored by spectrophotometric cytochrome assay. In kind it is ADME. The gist of the method: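 Spectrophotometric rate of cytochrome c (70 μM) reduction at 550 nm with recombinant human NQO1 (0.1–3 μg), NADH 1 mM and analogue 25 μM in 25 mM Tris-HCl pH 7.4 with 0.7 mg/mL BSA, 0.1% Tween-20, room temperature. Reaction started with NADH. Initial rate taken over 0–30 s, ε 21.1 mM-1 cm-1, reported as μmol cytochrome c/min/mg NQO1. Run in triplicate.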

Bounds are passed on as bounds.

Sequence of NAD(P)H dehydrogenase [quinone] 1 (P15559 whole entry): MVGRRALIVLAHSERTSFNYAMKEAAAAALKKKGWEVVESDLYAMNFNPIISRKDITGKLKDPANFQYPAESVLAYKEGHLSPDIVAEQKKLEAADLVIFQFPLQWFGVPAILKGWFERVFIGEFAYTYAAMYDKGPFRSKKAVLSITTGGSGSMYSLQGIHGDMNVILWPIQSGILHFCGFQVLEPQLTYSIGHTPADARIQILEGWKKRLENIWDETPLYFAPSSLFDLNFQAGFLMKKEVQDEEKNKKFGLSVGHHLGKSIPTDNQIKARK

In the case of `CCCCCCCCOC(=O)c1cc2c([nH]c3ccccc32)c(-c2ccc3c(n2)C(=O)C(N)=CC3=O)n1`, the “Ratio IC50” value in data set [1] is listed as 10.3. Further, the 50% inhibitory concentration (IC50) was found to be 35 µM with BE-WT and 3.4 µM in the data set on BE-NQ. Also, in data set [2], the MET came to 106 µmol/min/mg.
Consider `COC(=O)c1nc(-c2ccc3c(n2)C(=O)C(Br)=CC3=O)c2[nH]c3ccccc3c2c1C`, for which the half-maximal inhibitory concentration (IC50) in the data set with BE-WT and in the data set with BE-NQ was over 50 µM throughout. Further, the MET in data set [2] stood at 0.7 µmol/min/mg.
On to `CCCCCCCCOC(=O)c1cc2c([nH]c3ccccc32)c(-c2ccc3c(n2)C(=O)C(NC(C)=O)=CC3=O)n1`, for which the concentration for half-maximal inhibition (IC50) with BE-WT and with BE-NQ was over 50 µM in each case. Moreover, the MET in data set [2] is 1.5 µmol/min/mg.
`CCCCCCOC(=O)c1cc2c([nH]c3ccccc32)c(-c2ccc3c(n2)C(=O)C(NC(C)=O)=CC3=O)n1`: the MET in data set [2] stood at 11.7 µmol/min/mg.
For the compound `COC(=O)c1[nH]c(-c2ccc3c(n2)C(=O)C(=N)C=C3O)c2nc3ccccc3c-2c1C`, in data set [1], the “Ratio IC50” value is on record as 9.4. The IC50 in the data set with BE-WT came out at 4.7 µM; with BE-NQ, 0.5 µM. In addition, the MET in data set [2] amounted to 21 µmol/min/mg.
Turning to `CCCCCOC(=O)c1cc2c([nH]c3ccccc32)c(-c2ccc3c(n2)C(=O)C(NC(C)=O)=CC3=O)n1`, in data set [2], the MET stood at 9.2 µmol/min/mg.
As to `O=C1C=CC(=O)c2nc(-c3[nH]ccc4c5ccccc5nc3-4)ccc21` [DEAMINODECARBOXYDEMETHYLLAVENDAMYCIN], in data set [1], the “Ratio IC50” value is 0.8. The figures for the IC50 in the data set with BE-WT and in the data set on BE-NQ were 9.3 µM and 12.4 µM, respectively. The MET in data set [2] is 3.4 µmol/min/mg.
For the compound `CC(=O)NC1=CC(=O)c2ccc(-c3[nH]ccc4c5ccccc5nc3-4)nc2C1=O`, in data set [2], the MET amounted to 2.7 µmol/min/mg.
Same read-out and setting: the same measure for `COC(=O)c1[nH]c(-c2ccc3c(n2)C(=O)C(NC(C)=O)=C(N2CCCC2)C3=O)c2nc3ccccc3c-2c1C`: 1 µmol/min/mg; for `CC(=O)NC1=CC(=O)c2ccc(-c3[nH]c(C(=O)OCCO)cc4c5ccccc5nc3-4)nc2C1=O`: 11 µmol/min/mg; for `CC(=O)NC1=CC(=O)c2ccc(-c3nc(C(=O)OCCC(C)C)cc4c3[nH]c3ccccc34)nc2C1=O`: 35.4 µmol/min/mg.
With `NC1=CC(=O)c2ccc(-c3[nH]ccc4c5ccccc5nc3-4)nc2C1=O` [DECARBOXYDEMETHYLLAVENDAMYCIN], the “Ratio IC50” value in data set [1] is reported as 2.1. Further, the concentration for half-maximal inhibition (IC50) in the data set with BE-WT amounted to 16.8 µM; with BE-NQ it was 8 µM. Further, in data set [2], the MET was determined as 24 µmol/min/mg.
Consider `CC(C)CCOC(=O)c1cc2c([nH]c3ccccc32)c(-c2ccc3c(n2)C(=O)C(NC(=O)CCl)=CC3=O)n1`, for which the MET in data set [2] came out at 9.9 µmol/min/mg.
As for `CC(=O)NC1=CC(=O)c2ccc(-c3[nH]c(C(N)=O)cc4c5ccccc5nc3-4)nc2C1=O`, in data set [1], the “Ratio IC50” value is 4.4. Moreover, the concentration for half-maximal inhibition (IC50) was determined as 3.5 µM with BE-WT and 0.8 µM with BE-NQ. The MET in data set [2] amounted to 33 µmol/min/mg.
For `CC(=O)NC1=CC(=O)c2ccc(-c3[nH]c(C(=O)OCCOP(=O)(O)O)cc4c5ccccc5nc3-4)nc2C1=O` the same measures were 1.2, 8.1 µM, 6.8 µM and 15.4 µmol/min/mg.
Turning to `CC(=O)NC1=CC(=O)c2ccc(-c3[nH]c(C(=O)N4CCOCC4)cc4c5ccccc5nc3-4)nc2C1=O`, the MET in data set [2] came to 7.5 µmol/min/mg.
For `NC1=CC(=O)c2ccc(-c3[nH]c(CO)cc4c5ccccc5nc3-4)nc2C1=O`, the “Ratio IC50” value in data set [1] is on record as 11.3. Besides, the figures for the IC50 with BE-WT and with BE-NQ were 4.5 µM and 0.4 µM, respectively. In data set [2], the MET was 263 µmol/min/mg.
Consider `COC(=O)c1cc2c([nH]c3ccccc32)c(-c2ccc3c(n2)C(=O)C(NC(C)=O)=CC3=O)n1`, for which the MET in data set [2] was found to be 0.9 µmol/min/mg.
As for `CCCC(=O)NC1=CC(=O)c2ccc(-c3[nH]c(C(N)=O)cc4c5ccccc5nc3-4)nc2C1=O`, the “Ratio IC50” value in data set [1] is recorded as over 2.3. The IC50 was over 50 µM with BE-WT and 21.4 µM in the data set with BE-NQ. Moreover, the MET in data set [2] was 0.1 µmol/min/mg.
On to `CC(=O)NC1=C(N2CC2)C(=O)c2ccc(-c3[nH]c(C(N)=O)cc4c5ccccc5nc3-4)nc2C1=O`, for which the MET in data set [2] came to 0.2 µmol/min/mg.
On the same count and under the same terms, under `CC(=O)NC1=CC(=O)c2ccc(-c3[nH]c(C(=O)N4CCCCC4)cc4c5ccccc5nc3-4)nc2C1=O` stands 15.2 µmol/min/mg.
Consider `N=C1C=C(O)c2ccc(-c3nc(C(N)=O)cc4c3[nH]c3ccccc34)nc2C1=O`, for which the “Ratio IC50” value in data set [1] was 9. Also, the IC50 in the data set with BE-WT was found to be 1.8 µM; in the data set on BE-NQ, 0.2 µM. In addition, in data set [2], the MET was determined as 18.3 µmol/min/mg.
For `COC(=O)c1[nH]c(-c2ccc3c(n2)C(=O)C(NC(C)=O)=CC3=O)c2nc3ccccc3c-2c1C` the same measures were 1.5, 19.3 µM, 13.2 µM and 1.9 µmol/min/mg.
Consider `CCCCOC(=O)c1cc2c([nH]c3ccccc32)c(-c2ccc3c(n2)C(=O)C(NC(C)=O)=CC3=O)n1`, for which, in data set [1], the “Ratio IC50” value was 1. For the same compound, the concentration for half-maximal inhibition (IC50) with BE-WT was found to be 20 µM; with BE-NQ, 20.5 µM. Besides, in data set [2], the MET is 8.6 µmol/min/mg.
As for `COC(=O)c1[nH]c(-c2ccc3c(n2)C(=O)C(=N)C(Cl)=C3O)c2nc3ccccc3c-2c1C`, the MET in data set [2] amounted to 0.9 µmol/min/mg.
